In ChEMBL document CHEMBL3576849, “De Novo Conception of Small Molecule Modulators Based on Endogenous Peptide Ligands: Pyrrolodiazepin-2-one γ-Turn Mimics That Differentially Modulate Urotensin II Receptor-Mediated Vasoconstriction ex Vivo” (J Med Chem, 2015):
Activity calls are given as the source filed them. The calls are words filed in the database; no cut-off is given here.

What was measured:
[1] = target: T1, Urotensin-2 receptor (Rattus norvegicus) (UniProt P49684); assay: Modulation of urotensin-2 receptor in Sprague-Dawley rat thoracic aortic ring assessed as human urotensin-2 Emax for induction of aortic ring contraction at 10 uM preincubated for 15 mins followed by human urotensin-2 addition (reference value: 116 +/- 3%)
T1 sequence (whole entry): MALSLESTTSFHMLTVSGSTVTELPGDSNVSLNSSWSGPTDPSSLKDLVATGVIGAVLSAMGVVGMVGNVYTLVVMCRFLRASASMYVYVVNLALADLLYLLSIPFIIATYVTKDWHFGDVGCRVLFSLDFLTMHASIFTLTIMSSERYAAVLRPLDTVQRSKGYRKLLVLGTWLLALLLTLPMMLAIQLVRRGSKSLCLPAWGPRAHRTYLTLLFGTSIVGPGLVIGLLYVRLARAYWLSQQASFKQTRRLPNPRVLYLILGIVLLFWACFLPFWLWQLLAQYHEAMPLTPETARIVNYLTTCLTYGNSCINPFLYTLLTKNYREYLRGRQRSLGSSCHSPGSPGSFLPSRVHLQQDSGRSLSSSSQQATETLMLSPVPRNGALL
How it was run: (§1)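 Thoracic aortic rings from adult male Sprague-Dawley rats (250–300 g, killed by CO2). Rings were exposed to test compound for 15 min, then cumulative hUII concentration-response curves were run (10-10–3.10-6 M). Contraction is expressed as % of the 40 mM KCl response, with KCl given at the start and end. EC50/pEC50/Emax come from a variable-slope sigmoidal fit. At least triplicate.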

[2] = target: T2, Urotensin-2 receptor (Homo sapiens) (UniProt Q9UKP6); assay: Displacement of [125I]-human urotensin-2 from human urotensin-2 receptor expressed in CHO cells at 100 uM after 90 mins by gamma counting analysis relative to control; assay type: cell-based
T2 sequence (whole entry): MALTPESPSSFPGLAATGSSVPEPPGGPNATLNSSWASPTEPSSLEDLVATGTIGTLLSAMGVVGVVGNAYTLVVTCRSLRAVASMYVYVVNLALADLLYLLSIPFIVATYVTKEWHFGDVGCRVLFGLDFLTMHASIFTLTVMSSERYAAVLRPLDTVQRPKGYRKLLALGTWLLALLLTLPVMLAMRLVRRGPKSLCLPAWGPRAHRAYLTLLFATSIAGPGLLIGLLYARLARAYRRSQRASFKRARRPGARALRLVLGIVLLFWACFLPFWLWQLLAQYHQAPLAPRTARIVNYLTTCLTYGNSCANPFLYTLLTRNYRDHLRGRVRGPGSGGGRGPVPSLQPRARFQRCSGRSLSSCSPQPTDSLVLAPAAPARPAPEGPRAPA
How it was run: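 Incubated 90 min at room temperature with 100 µM compound plus 0.2 nM 125I-hUII (chloramine-T labelled). Cells washed and lysed, bound radioactivity gamma-counted. Reported as % of specific binding without competitor; nonspecific binding defined with 10 µM hUII. At least triplicate.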

[3] = target: T1, Urotensin-2 receptor (Rattus norvegicus); assay: Agonist activity at urotensin-2 receptor in Sprague-Dawley rat thoracic aortic ring assessed as induction of aortic ring contraction at 10 to 100 uM
How it was run: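 Thoracic aortic rings from adult male Sprague-Dawley rats (250–300 g, killed by CO2 asphyxiation); analog added alone to the organ chamber at 10 or 100 µM to test for contraction. 40 mM KCl contractions served as control at start and end. Run at least in triplicate.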

[4] = target: T1, Urotensin-2 receptor (Rattus norvegicus); assay: Modulation of urotensin-2 receptor in Sprague-Dawley rat thoracic aortic ring assessed as urotensin-2 related peptide Emax for induction of aortic ring contraction at 10 uM preincubated for 15 mins followed by urotensin-2 related peptide addition (reference value: 132 +/- 4%)
[5] = target: T1, Urotensin-2 receptor (Rattus norvegicus); assay: Modulation of urotensin-2 receptor in Sprague-Dawley rat thoracic aortic ring assessed as human urotensin-2 Emax for induction of aortic ring contraction at 15 uM preincubated for 15 mins followed by human urotensin-2 addition (reference value: 116 +/- 3%); how it was run: as §1
[6] = target: T1, Urotensin-2 receptor (Rattus norvegicus); assay: Modulation of urotensin-2 receptor in Sprague-Dawley rat thoracic aortic ring assessed as urotensin-2 related peptide Emax for induction of aortic ring contraction at 15 uM preincubated for 15 mins followed by urotensin-2 related peptide addition (reference value: 132 +/- 4%)
[7] = target: T2, Urotensin-2 receptor (Homo sapiens); assay: Effect on [125I]-human urotensin-2 binding to human urotensin-2 receptor expressed in CHO cells at 100 uM after 90 mins by gamma counting analysis relative to control; assay type: cell-based
How it was run: (§2)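 Whole CHO cells stably expressing human UT, plated at 150,000 cells/well, incubated with test compound (100 µM) and 0.2 nM 125I-hUII for 90 min at room temperature. Cells were washed and lysed, and bound radioactivity was gamma-counted. Results are % of specific binding without competitor. Non-specific binding was defined with 10 µM hUII. At least triplicate; mean ± S.E.M.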

[8] = target: T2, Urotensin-2 receptor (Homo sapiens); assay: Induction of [125I]-human urotensin-2 binding to human urotensin-2 receptor expressed in CHO cells at 100 uM after 90 mins by gamma counting analysis relative to control; assay type: cell-based; how it was run: as §2
[9] = target: T1, Urotensin-2 receptor (Rattus norvegicus); assay: Modulation of urotensin-2 receptor in Sprague-Dawley rat thoracic aortic ring assessed as human urotensin-2 Emax for induction of aortic ring contraction at 4 uM preincubated for 15 mins followed by human urotensin-2 addition (reference value: 116 +/- 3%)
[10] = target: T1, Urotensin-2 receptor (Rattus norvegicus); assay: Modulation of urotensin-2 receptor in Sprague-Dawley rat thoracic aortic ring assessed as human urotensin-2 Emax for induction of aortic ring contraction at 14 uM preincubated for 15 mins followed by human urotensin-2 addition (reference value: 116 +/- 3%)
[11] = target: T1, Urotensin-2 receptor (Rattus norvegicus); assay: Modulation of urotensin-2 receptor in Sprague-Dawley rat thoracic aortic ring assessed as urotensin-2 related peptide Emax for induction of aortic ring contraction at 14 uM preincubated for 15 mins followed by urotensin-2 related peptide addition (reference value: 132 +/- 4%)
[12] = target: T1, Urotensin-2 receptor (Rattus norvegicus); assay: Modulation of urotensin-2 receptor in Sprague-Dawley rat thoracic aortic ring assessed as reduction of human urotensin-2-induced aortic ring contraction preincubated for 15 mins followed by human urotensin-2 addition
Rattus norvegicus = species on record: Rattus norvegicus; assay: Modulation of […] in Sprague-Dawley rat thoracic aortic ring assessed as change in human endothelin-1-induced aortic ring contraction at 1.4 x 10^-5 M
[13] = target: T1, Urotensin-2 receptor (Rattus norvegicus); assay: Modulation of urotensin-2 receptor in Sprague-Dawley rat thoracic aortic ring assessed as human urotensin-2 Emax for induction of aortic ring contraction at 1 uM preincubated for 15 mins followed by human urotensin-2 addition (reference value: 116 +/- 3%)
[14] = target: T1, Urotensin-2 receptor (Rattus norvegicus); assay: Noncompetitive antagonist activity at urotensin-2 receptor in Sprague-Dawley rat thoracic aortic ring assessed as reduction in human urotensin-2-induced response at 4 uM by double reciprocal plot analysis
[15] = target: T1, Urotensin-2 receptor (Rattus norvegicus); assay: Modulation of urotensin-2 receptor in Sprague-Dawley rat thoracic aortic ring assessed as human urotensin-2 Emax for induction of aortic ring contraction at 11 uM preincubated for 15 mins followed by human urotensin-2 addition (reference value: 116 +/- 3%)
[16] = target: T1, Urotensin-2 receptor (Rattus norvegicus); assay: Modulation of urotensin-2 receptor in Sprague-Dawley rat thoracic aortic ring assessed as urotensin-2 related peptide Emax for induction of aortic ring contraction at 11 uM preincubated for 15 mins followed by urotensin-2 related peptide addition (reference value: 132 +/- 4%)
[17] = target: T1, Urotensin-2 receptor (Rattus norvegicus); assay: Modulation of urotensin-2 receptor in Sprague-Dawley rat thoracic aortic ring assessed as human urotensin-2 Emax for induction of aortic ring contraction at 8 uM preincubated for 15 mins followed by human urotensin-2 addition (reference value: 116 +/- 3%); how it was run: as §1
[18] = target: T1, Urotensin-2 receptor (Rattus norvegicus); assay: Modulation of urotensin-2 receptor in Sprague-Dawley rat thoracic aortic ring assessed as urotensin-2 related peptide Emax for induction of aortic ring contraction at 8 uM preincubated for 15 mins followed by urotensin-2 related peptide addition (reference value: 132 +/- 4%)

Compound	inhibition [2] [%]	Activity [3]	Emax [1] [%]	Emax [4] [%]	Activity [7]	other results
NCCCC[C@@H]1N[C@@H](c2ccc3ccccc3c2)c2[nH]c(C(=O)O)cc2N(CCc2ccc(O)cc2)C1=O	25	inactive	194	107	–	–
NCCC[C@@H]1N[C@@H](c2cccc3ccccc23)c2[nH]c(C(=O)O)cc2N(CCc2ccc(O)cc2)C1=O	25	inactive	148	238	–	–
NCCCC[C@@H]1N=C(c2ccc(-c3ccccc3)cc2)c2[nH]c(C(=O)O)cc2N(CCc2ccc(O)cc2)C1=O	–	inactive	–	–	inactive	Emax [5]: 128%; Emax [6]: 110%
NCCCC[C@@H]1N=C(c2ccc3ccccc3c2)c2[nH]c(C(=O)O)cc2N(CCc2ccc(O)cc2)C1=O	–	inactive	80	51	inactive	–
NCCC[C@@H]1N=C(c2cccc3ccccc23)c2[nH]c(C(=O)O)cc2N(CCc2ccc(O)cc2)C1=O	–	inactive	74	46	inactive	–
NCCC[C@@H]1N=C(c2ccc(-c3ccccc3)cc2)c2[nH]c(C(=O)O)cc2N(CCc2ccc(O)cc2)C1=O	–	inactive	97	93	–	Activity [8]: 117%
NCCC[C@@H]1N=C(c2ccc3ccccc3c2)c2[nH]c(C(=O)O)cc2N(CCc2ccc(O)cc2)C1=O	–	inactive	70	142	inactive	–
NCCC[C@@H]1N[C@H](c2ccc(-c3ccccc3)cc2)c2[nH]c(C(=O)O)cc2N(CCc2ccc(O)cc2)C1=O	–	inactive	–	–	inactive	Emax [15]: 162%; Emax [16]: 139%
NCCCC[C@@H]1N=C(c2cccc3ccccc23)c2[nH]c(C(=O)O)cc2N(CCc2ccc(O)cc2)C1=O	–	inactive	–	–	inactive	Emax [17]: 123%; Emax [18]: 60%

Now from value to molecule, other results behind:

inhibition [2] [%]	Activity [3]	Compound	Emax [1] [%]	Emax [4] [%]	Activity [7]	other results
25	inactive	NCCCC[C@@H]1N[C@H](c2ccc(-c3ccccc3)cc2)c2[nH]c(C(=O)O)cc2N(CCc2ccc(O)cc2)C1=O	–	–	–	Emax [9]: 63%; Emax [10]: 0%; Emax [11]: 185%; Activity [12]: Dose-dependent effect; Activity (Rattus norvegicus): inactive; Emax [13]: 92%; Kb [14]: 2900 nM; pKb [14]: 5.54
25	inactive	NCCCC[C@@H]1N[C@H](c2ccc3ccccc3c2)c2[nH]c(C(=O)O)cc2N(CCc2ccc(O)cc2)C1=O	175	217	–	–
25	inactive	NCCC[C@@H]1N[C@H](c2cccc3ccccc23)c2[nH]c(C(=O)O)cc2N(CCc2ccc(O)cc2)C1=O	139	210	–	–
–	inactive	NCCCC[C@@H]1N[C@@H](c2ccc(-c3ccccc3)cc2)c2[nH]c(C(=O)O)cc2N(CCc2ccc(O)cc2)C1=O	–	–	inactive	Emax [10]: 121%; Emax [11]: 113%
